The target of data set [1] is Galectin-3 (Homo sapiens) (UniProt P17931). Description: Inhibition of galectin-3 binding to biotinylated lectin at cell surface of human Jurkat T-cells at 2 mM by fluorometric analysis. The class given is cell-based. In short, it runs like this:
(§1)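 Recombinant biotinylated galectin-3, at a concentration set by titration, was bound to 5 × 10⁴ Jurkat or SW480 cells per assay, with or without compound. Lactose was run in parallel as reference. A fluorescent second-step reagent gave percent positive cells and mean fluorescence intensity by flow cytometry. Negative controls omitted labeled lectin, and non-cognate sugars served as osmolarity controls.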

The next data set has as its system Viscum album. In words: Ratio IC50 for lactose to compound for Viscum album agglutinin binding to biotinylated neoglycoprotein with p-isothiocyanatophynyl lactoside assessed as lectin-neoglycoprotein complex formation after 1 hr by spectrophotometric analysis. The essentials:
(§2)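 Lactosylated BSA (p-isothiocyanatophenyl lactoside, about 26 sugars per carrier) was adsorbed to wells from PBS overnight at 4 °C. Biotinylated lectin, at a concentration from titration, was incubated 1 h at 37 °C with up to nine compound concentrations. Bound lectin was read spectrophotometrically. Glycocluster concentration was normalized to sugar content, and lactose served as internal reference. Triplicates were run in up to five series.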

Data set [2] has as its target Galectin-3 (Homo sapiens) (UniProt P17931). In words: Ratio IC50 for lactose to compound for galectin-3 binding to biotinylated neoglycoprotein with p-isothiocyanatophynyl lactoside assessed as lectin-neoglycoprotein complex formation after 1 hr by spectrophotometric analysis. In short, it runs like this:
as §2

Data set [3] deals with T1, Galectin-8 (Homo sapiens) (UniProt O00214).
T1 sequence (whole entry): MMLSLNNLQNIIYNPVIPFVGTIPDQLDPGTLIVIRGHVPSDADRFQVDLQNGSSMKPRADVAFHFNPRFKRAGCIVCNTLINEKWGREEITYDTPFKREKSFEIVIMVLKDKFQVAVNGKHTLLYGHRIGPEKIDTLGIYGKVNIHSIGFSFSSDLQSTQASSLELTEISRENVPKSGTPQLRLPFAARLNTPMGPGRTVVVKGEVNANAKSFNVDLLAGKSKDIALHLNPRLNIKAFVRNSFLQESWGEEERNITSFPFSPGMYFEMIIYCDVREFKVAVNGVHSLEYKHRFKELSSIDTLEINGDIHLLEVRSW
Description: Ratio IC50 for lactose to compound for galectin-8 binding to biotinylated neoglycoprotein with p-isothiocyanatophynyl lactoside assessed as lectin-neoglycoprotein complex formation after 1 hr by spectrophotometric analysis. The essentials:
as §2

Data set [4] has as its target Galectin-9 (Homo sapiens) (UniProt O00182). In words: Ratio IC50 for lactose to compound for galectin-9 binding to biotinylated neoglycoprotein with p-isothiocyanatophynyl lactoside assessed as lectin-neoglycoprotein complex formation after 1 hr by spectrophotometrically relative to lactose. The essentials:
as §2

Data set [5] has as its system Jurkat. In words: Inhibition of Viscum album agglutinin binding to biotinylated lectin at cell surface of human Jurkat T-cells at 2.5 ug/ml by fluorometric analysis. In kind it is cell-based. In short, it runs like this: (§3)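 Biotinylated mistletoe lectin (VAA, purified from dried leaves on lactosylated Sepharose) was bound to 5 × 10⁴ Jurkat cells per assay at 2.5 µg/ml, with or without compound. Staining was detected with a fluorescent second-step reagent by flow cytometry, as percent positive cells and mean fluorescence intensity. Controls were lactose/galactose, non-cognate sugars for osmolarity, and omission of labeled lectin.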

Data set [6] concerns the target Galectin-3 (Homo sapiens) (UniProt P17931). Description: Inhibition of galectin-3 binding to biotinylated lectin at cell surface of human Jurkat T-cells at 1 mM by fluorometric analysis relative to lactose. The class given is cell-based. The essentials: as §1
Data set [7] has as its target T1, Galectin-8 (Homo sapiens). Description: (§4) Inhibition of galectin-8 binding to biotinylated lectin at cell surface of human SW480 cells at 2 mM by fluorometric analysis. In kind it is cell-based. The essentials:
(§5)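 Biotinylated recombinant galectin-8 (1 µg/ml) or galectin-9 (40 µg/ml) was bound to 5 × 10⁴ SW480 cells per assay, with or without compound at 2 mM. Lactose was run in parallel. Staining via a fluorescent second-step reagent was quantified as percent positive cells and mean fluorescence intensity. Controls were omission of lectin and non-cognate sugars.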

Data set [8] has as its target Galectin-9 (Homo sapiens) (UniProt O00182). In words: Inhibition of galectin-9 binding to biotinylated lectin at cell surface of human SW480 cells at 2 mM by fluorometric analysis. The class given is cell-based. The essentials:
as §5

Data set [9] can be described thus: (§6) Cytotoxicity against human SW480 cells assessed as cell viability at 2 mM after 48 hrs by MTT assay. In kind it is cell-based. The conditions noted are these: SW480 cells, read-out: GI. In short, it runs like this:
(§7)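 SW480 human colon adenocarcinoma cell aliquots were cultured 48 h with no addition (control) or with test compound added to the medium at 1, 2, 5 or 10 mM. Galactose and lactose were run as controls. Growth was read spectrophotometrically with MTT (0.5 mg/ml) and expressed relative to the untreated control. Triplicates were run in three independent series.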
For orientation: Formazan colour is commonly taken as a measure of viable cells.

Data set [10] is described as follows: Cytotoxicity against human SW480 cells assessed as growth inhibition at 1 mM after 48 hrs by MTT assay. In kind it is cell-based. The conditions noted are these: read-out: GI. The essentials: as §7
In data set [11] the target is Galectin-3 (Homo sapiens) (UniProt P17931). Description: Inhibition of galectin-3 binding to biotinylated lectin at cell surface of human Jurkat T-cells at 15 uM by fluorometric analysis. In kind it is cell-based. The essentials:
as §1

The target is the same in data set [12]. Description: Inhibition of galectin-3 binding to biotinylated lectin at cell surface of human SW480 cells at 15 uM by fluorometric analysis. The class given is cell-based. The essentials: as §1
In data set [13] the test system is Jurkat. Description: Inhibition of Viscum album agglutinin binding to biotinylated lectin at cell surface of human Jurkat T-cells at 1 mM by fluorometric analysis. The class given is cell-based. In short, it runs like this:
as §3

The subject of another data set is SW480. The data set is described as §6. In kind it is cell-based. The following applies: sw480, 48 h, 2000 µM. In short, it runs like this: as §7
Data set [14] can be described thus: Cytotoxicity against human SW480 cells assessed as growth inhibition at 5 mM after 48 hrs by MTT assay. In kind it is cell-based. The following applies: read-out: GI. In short, it runs like this:
as §7

Data set [15] deals with Galectin-8 (Homo sapiens) (UniProt O00214). The data set is described as §4. In kind it is cell-based. In short, it runs like this:
as §5
This is another data set of the same source.

In data set [16] the target is Galectin-3 (Homo sapiens) (UniProt P17931). In words: Inhibition of galectin-3 binding to biotinylated lectin at cell surface of human Jurkat T-cells at 100 uM by fluorometric analysis. In kind it is cell-based. In short, it runs like this:
as §1

For data set [17] the target is unchanged. Description: Inhibition of galectin-3 binding to biotinylated lectin at cell surface of human SW480 cells at 100 uM by fluorometric analysis. The class given is cell-based. In short, it runs like this: as §1
Data set [18] addresses Galectin-1 (Homo sapiens) (UniProt P09382). Description: Ratio IC50 for lactose to compound for galectin-1 binding to biotinylated neoglycoprotein with p-isothiocyanatophynyl lactoside assessed as lectin-neoglycoprotein complex formation after 1 hr by spectrophotometric analysis. The essentials: as §2

The source made the active and inactive calls. No cut-off for these calls is given here.

Chain of Galectin-3 (Homo sapiens) (P17931 whole entry): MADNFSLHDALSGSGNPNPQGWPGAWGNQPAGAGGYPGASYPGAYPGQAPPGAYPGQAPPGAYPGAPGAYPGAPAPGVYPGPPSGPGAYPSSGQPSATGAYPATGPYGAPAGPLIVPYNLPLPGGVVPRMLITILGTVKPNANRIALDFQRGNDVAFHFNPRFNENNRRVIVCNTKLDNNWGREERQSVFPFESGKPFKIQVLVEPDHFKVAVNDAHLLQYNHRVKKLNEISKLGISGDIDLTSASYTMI
Chain of Galectin-9 (Homo sapiens) (O00182 whole entry): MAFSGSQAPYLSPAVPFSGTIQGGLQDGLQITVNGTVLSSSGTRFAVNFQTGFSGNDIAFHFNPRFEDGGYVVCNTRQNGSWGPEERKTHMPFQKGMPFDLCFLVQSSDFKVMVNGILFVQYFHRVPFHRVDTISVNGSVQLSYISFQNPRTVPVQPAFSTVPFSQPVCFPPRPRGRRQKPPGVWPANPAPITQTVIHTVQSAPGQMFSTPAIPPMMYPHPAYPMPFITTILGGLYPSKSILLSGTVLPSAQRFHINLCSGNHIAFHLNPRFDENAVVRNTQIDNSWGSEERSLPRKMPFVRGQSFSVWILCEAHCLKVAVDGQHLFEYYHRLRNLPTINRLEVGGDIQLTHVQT
Chain of Galectin-1 (Homo sapiens) (P09382 whole entry): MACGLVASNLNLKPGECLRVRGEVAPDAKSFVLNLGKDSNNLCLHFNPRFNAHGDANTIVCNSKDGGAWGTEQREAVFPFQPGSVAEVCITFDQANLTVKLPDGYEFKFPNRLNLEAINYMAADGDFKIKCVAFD

As to `C=C(C[C@@H]1O[C@H](CO)[C@H](O)[C@H](O)[C@H]1O)c1cccc([N+](=O)[O-])c1`, in data set [1], the inhibition result is “inactive”.
Regarding `O=C(NCc1cn([C@@H]2O[C@H](CO)[C@H](O[C@@H]3O[C@H](CO)[C@H](O)[C@H](O)[C@H]3O)[C@H](O)[C@H]2O)nn1)c1cc(C(=O)NCc2cn([C@@H]3O[C@H](CO)[C@H](O[C@@H]4O[C@H](CO)[C@H](O)[C@H](O)[C@H]4O)[C@H](O)[C@H]3O)nn2)cc(C(=O)NCc2cn([C@@H]3O[C@H](CO)[C@H](O[C@@H]4O[C@H](CO)[C@H](O)[C@H](O)[C@H]4O)[C@H](O)[C@H]3O)nn2)c1`, the Ratio IC50 in the data set with Viscum album is 6.2; in [2], 8.4; in [3], 6.9; in data set [4], 7.7. The inhibition result (in the data set with Jurkat [5]; in data set [7]; in data set [8]; in data set [11]; in data set [12]) was “Active” in each case. The same molecule had a fold change (FC) in data set [6] of 7. Besides, the inhibition at 48 h, 2000 µM in [9] is 58%. Also, in [10], the inhibition at 48 h, 1000 µM worked out at 75%.
For `Cc1nc(NC(=O)c2ccccc2)sc1[C@@H]1O[C@H](CO)[C@H](O)[C@H](O)[C@H]1O`, the Ratio IC50 in the data set with Viscum album amounted to 1.2; in data set [2] it was 1.3. In the data set with Jurkat [13], the inhibition result is “Active”.
The corresponding values for `Cc1nc(NC(=O)Cc2ccccc2)sc1[C@@H]1O[C@H](CO)[C@H](O)[C@H](O)[C@H]1O` are 1.3, 1.1 and “Active”.
`O=C(O)c1cn([C@H]2[C@@H](O)[C@@H](CO)O[C@@H](Sc3nc4ccccc4s3)[C@@H]2O)nn1`: the Ratio IC50 in data set [2] was determined as 1.4. Moreover, the inhibition at 48 h, 2000 µM in data set [9] amounted to 40%. Moreover, in [10], the inhibition at 48 h, 1000 µM amounted to 70%.
Take `Cc1nc(NS(=O)(=O)c2ccc3ccccc3c2)sc1[C@@H]1O[C@H](CO)[C@H](O)[C@H](O)[C@H]1O`: in the data set on SW480, the Activity entry is “Non-toxic”. In addition, the inhibition at 48 h, 5000 µM in data set [14] came out at 50%.
Consider `C#CCO[C@H]1[C@@H](O)[C@@H](CO)O[C@@H](Sc2ccccc2C(=O)OC)[C@@H]1O`, for which the Ratio IC50 in data set [2] is 1.8. For the same molecule, the inhibition at 48 h, 1000 µM in [10] came to 10%.
With `COc1ccc(C(=O)Nc2nc(C)c([C@@H]3O[C@H](CO)[C@H](O)[C@H](O)[C@H]3O)s2)cc1`, the Activity entry with SW480 is reported as “Non-toxic”. For the same molecule, the inhibition at 48 h, 5000 µM in data set [14] is 50%.
With `O=S(=O)(O)OCc1cn([C@H]2[C@@H](O)[C@@H](CO)O[C@@H](Sc3nc4ccccc4s3)[C@@H]2O)nn1`, in data set [4], the Ratio IC50 was found to be 1.4.
For the molecule LACTOSE, ANHYDROUS, the inhibition result in data set [1] was “inactive”. Also, the inhibition result in data set [15], in data set [8], in data set [16] and in data set [17] was “Active” each time.
In the case of `O=C(CCSCCC(F)(F)C(F)(F)C(F)(F)C(F)(F)C(F)(F)C(F)(F)C(F)(F)C(F)(F)F)NC(CO[C@@H]1O[C@H](CO)[C@H](O)[C@H](O)[C@H]1O)(CO[C@@H]1O[C@H](CO)[C@H](O)[C@H](O)[C@H]1O)CO[C@@H]1O[C@H](CO)[C@H](O)[C@H](O)[C@H]1O`, the Ratio IC50 in the data set on Viscum album came to 2.2; in [18], 1.8; in [2] it was 6.2; in [3], 4.6; in data set [4], 5.1. The inhibition result (in the data set with Jurkat [5]; in data set [7]; in [8]) was “Active” each time. This molecule also had a fold change (FC) in [6] of 7.
As for `OC[C@@H]1O[C@H](C/C=C/c2cccc(/C=C/C[C@@H]3O[C@H](CO)[C@H](O)[C@H](O)[C@H]3O)c2)[C@@H](O)[C@H](O)[C@@H]1O`, the Ratio IC50 in the data set with Viscum album was determined as 1.9.
Consider `CC(C)(C)C(=O)c1cc(CO[C@@H]2O[C@H](CO)[C@H](O[C@@H]3O[C@H](CO)[C@H](O)[C@H](O)[C@H]3O)[C@H](O)[C@H]2O)on1`, for which the Ratio IC50 came out at 1.6 in data set [2], 2.2 in data set [3] and 1.7 in [4]. Besides, the inhibition entry in data set [7] and in [8] was “Active” throughout.
With `C/C=C/[C@@H]1O[C@H](CO)[C@H](O)[C@H](O)[C@H]1O`, the Activity entry in the data set on SW480 is recorded as “Non-toxic”. Moreover, in data set [14], the inhibition at 48 h, 5000 µM is 50%.

The values are drawn from ChEMBL document CHEMBL1817612, “Inhibitory potential of chemical substitutions at bioinspired sites of β-D-galactopyranose on neoglycoprotein/cell surface binding of two classes of medically relevant lectins” (Bioorg Med Chem, 2011).
